Experiments:
HeLa = assay: Cytotoxicity against human HeLa cells assessed as inhibition of colony formation after 5 to 8 days by colony assay; assay type: functional, cell-based
Summary of the method: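 HeLa cells were seeded at 100-150 cells per well and grown with a range of compound concentrations in MEM with 10% fetal calf serum for 5-8 days at 37 °C under 5% CO2/95% air. Colonies were stained with 1% methylene blue in 50% methanol and counted; a cluster of 40 or more cells counted as one colony.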

[1] = system: Human immunodeficiency virus 1; assay: Antiviral activity against HIV1 in cell cultures assessed as inhibition of viral replication; assay type: functional, organism-based
XC = assay: Cytotoxicity against rat XC cells assessed as inhibition of colony formation after 5 to 8 days by colony assay; assay type: functional, cell-based
Summary of the method: (§1)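 Colony-formation assay: 100-150 cells per well grown with varying concentrations of compound for 5-8 days at 37 °C under 5% CO₂/95% air. Colonies were stained with 1% methylene blue in 50% methanol and counted, with clusters of 40 or more cells scored as colonies. IC50 was estimated from dose-response curves.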

MDCK [2] = assay: Cytotoxicity against MDCK cells assessed as inhibition of colony formation after 5 to 8 days by colony assay; assay type: cell-based; settings: Canis lupus familiaris; summary of the method: as §1
Vero = assay: Cytotoxicity against african green monkey Vero cells assessed as inhibition of colony formation after 5 to 8 days by colony assay; assay type: cell-based; settings: Chlorocebus sabaeus; summary of the method: as §1
MDCK [3] = assay: Cytotoxicity against MDCK cells at 1 mM by MTT assay; assay type: cell-based, Canis lupus familiaris; settings: dog, 1000 µM

SMILES	IC50 (HeLa) [µM]	also measured
COc1cc(-c2c3c4ccccc4oc(=O)c3n3ccc4cc(O)c(OC)cc4c23)ccc1O	4	–
COc1ccc2oc(=O)c3c(c(-c4ccc(O)c(OC)c4)c4c5cc(OC)c(O)cc5ccn43)c2c1	0.85	–
COc1ccc(-c2c3c4cc5c(cc4oc(=O)c3n3ccc4cc(OC)c(OC)cc4c23)OCO5)cc1OC	> 100	–
COc1cc2c(cc1O)oc(=O)c1c2c(-c2ccc(OC)c(OC)c2)c2c3cc(OC)c(OC)cc3ccn21	2.5	–
O=c1oc2ccccc2c2c(-c3ccc(O)c(O)c3)c3c4cc(O)c(O)cc4ccn3c12	1.1	–
CC(=O)Oc1ccc(-c2c3c4cc(OC(C)=O)c(OC(C)=O)cc4oc(=O)c3n3ccc4cc(OC(C)=O)c(OC(C)=O)cc4c23)cc1OC(C)=O	11	–
COc1cc(-c2c3c4ccc(O)cc4oc(=O)c3n3ccc4cc(O)c(OC)cc4c23)ccc1O	0.0395	–
COc1cccc(-c2c3c4cc(OC)c(O)cc4oc(=O)c3n3ccc4cc(O)c(OC)cc4c23)c1	0.07	–
COc1ccc(-c2c3c4cc(OC)c(OS(=O)(=O)O)cc4oc(=O)c3n3ccc4cc(OC)c(OC)cc4c23)cc1O	–	IC50 [1]: 8 µM
COc1cc2c(cc1O)oc(=O)c1c2c(-c2ccc(O)cc2)c2c3cc(OC)c(O)cc3ccn21	0.038	–
COc1ccc(-c2c3c4ccccc4oc(=O)c3n3ccc4cc(OC)c(OC)cc4c23)cc1OC	5.7	IC50 (XC): 5.6 µM; IC50 (MDCK [2]): 5.6 µM; IC50 (Vero): 4.7 µM
COc1cc(-c2c3c4cc(OC)c(O)cc4oc(=O)c3n3ccc4cc(O)c(OC)cc4c23)ccc1O [LAMELLARIN D]	0.0105	IC50 (XC): 0.0124 µM; IC50 (MDCK [2]): 0.0225 µM; Activity (MDCK [3]): Non-toxic; IC50 (Vero): 0.0105 µM
O=c1oc2cc(O)c(O)cc2c2c(-c3ccc(O)c(O)c3)c3c4cc(O)c(O)cc4ccn3c12 [LAMELLARIN H]	> 100	–
CO[C@@]12[C@H](COC(N)=O)C3=C(C(=O)C(C)=C(N)C3=O)N1C[C@@H]1N[C@@H]12 [MITOMYCIN]	0.068	–
